From PubChem
The list is not random: actives were taken first. Their share in the collection is about 2.3%.
MCL1-BIM inh: inhibitors of MCL1 binding to BIM-BH3, primary screen, biochemical, fluorescence polarization; actives 0.68% (n = 320,000); inhibition, % at 10.9 µM; AID 2057, 2009; GST-MCL1 / FITC-Bim-BH3 fluorescence polarization; Induced myeloid leukemia cell differentiation protein Mcl-1 (Homo sapiens), Q07820;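 active = inhibition above the mean inhibition of all tested compounds plus 3 SD, set per campaign, cut at about 40% in these data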;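 note: 0% = DMSO wells and 100% = unlabeled Bim-BH3 peptide control; higher means more loss of mP so more displacement of Bim peptide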
Mcl1-Bid inh: Mcl-1/Bid binding inhibitors, primary screen, biochemical, TR-FRET, 1536-well | Induced myeloid leukemia cell differentiation protein Mcl-1 (Homo sapiens), Q07820 | TR-FRET Mcl-1/Bid-Dy647 peptide binding | inhibition, % at 21.7 µM | actives 0.97% (n = 220,000);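 active = compounds that cut the binding signal by more than half at the single screening dose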;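 note: His-tagged Mcl-1 with europium anti-His antibody binding Bid BH3 peptide; 0% = Mcl-1 plus peptide wells and 100% = peptide-only wells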
Mcl1 Noxa PPI: Mcl-1/Noxa binding inhibitors, primary screen, biochemical, TR-FRET, 1536-well. Induced myeloid leukemia cell differentiation protein Mcl-1 (Homo sapiens), Q07820. TR-FRET Mcl-1/Noxa peptide binding, 2 h. inhibition, % at 21.7 µM. actives 1.5% (n = 220,000);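 active = compounds that cut the protein-peptide binding signal by more than 50% relative to plate controls in a single-dose test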;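 note: His-tagged Mcl-1 with rhodamine Noxa BH3 peptide and terbium anti-His antibody; 0% = Mcl-1 plus Noxa peptide wells and 100% = peptide-only wells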
Bim-Mcl-1: inhibitors of Bim peptide binding to Mcl-1, primary screen, biochemical, bead-based flow cytometry, multiplex; Induced myeloid leukemia cell differentiation protein Mcl-1 (Homo sapiens), Q07820; Bim peptide-Mcl-1 binding; inhibition, % at 10 µM; actives 0.1% (n = 190,000); AID 1009, 2008; in the data active = inhibition above about 40%;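 note: 0% = no compound tracer wells and 100% = peptide blocker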
DSG3 Ab inh: inhibitors of pemphigus antibody binding to DSG3, primary screen, biochemical, bead-based, flow cytometry, scFv-GFP; Desmoglein-3 (Homo sapiens), P32926; binding (percent of control), % at 10 µM; DSG3-coupled beads, scFv-anti-DSG3-GFP binding; active compounds read low; AID 588358, 2011; actives 0.48% (n = 310,000);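 active = binding more than 3 SD below its plate's average and above zero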;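 note: hits lower antibody fragment binding to DSG3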
Target sequence (P32926 whole entry, looked up, the tested form may be a part): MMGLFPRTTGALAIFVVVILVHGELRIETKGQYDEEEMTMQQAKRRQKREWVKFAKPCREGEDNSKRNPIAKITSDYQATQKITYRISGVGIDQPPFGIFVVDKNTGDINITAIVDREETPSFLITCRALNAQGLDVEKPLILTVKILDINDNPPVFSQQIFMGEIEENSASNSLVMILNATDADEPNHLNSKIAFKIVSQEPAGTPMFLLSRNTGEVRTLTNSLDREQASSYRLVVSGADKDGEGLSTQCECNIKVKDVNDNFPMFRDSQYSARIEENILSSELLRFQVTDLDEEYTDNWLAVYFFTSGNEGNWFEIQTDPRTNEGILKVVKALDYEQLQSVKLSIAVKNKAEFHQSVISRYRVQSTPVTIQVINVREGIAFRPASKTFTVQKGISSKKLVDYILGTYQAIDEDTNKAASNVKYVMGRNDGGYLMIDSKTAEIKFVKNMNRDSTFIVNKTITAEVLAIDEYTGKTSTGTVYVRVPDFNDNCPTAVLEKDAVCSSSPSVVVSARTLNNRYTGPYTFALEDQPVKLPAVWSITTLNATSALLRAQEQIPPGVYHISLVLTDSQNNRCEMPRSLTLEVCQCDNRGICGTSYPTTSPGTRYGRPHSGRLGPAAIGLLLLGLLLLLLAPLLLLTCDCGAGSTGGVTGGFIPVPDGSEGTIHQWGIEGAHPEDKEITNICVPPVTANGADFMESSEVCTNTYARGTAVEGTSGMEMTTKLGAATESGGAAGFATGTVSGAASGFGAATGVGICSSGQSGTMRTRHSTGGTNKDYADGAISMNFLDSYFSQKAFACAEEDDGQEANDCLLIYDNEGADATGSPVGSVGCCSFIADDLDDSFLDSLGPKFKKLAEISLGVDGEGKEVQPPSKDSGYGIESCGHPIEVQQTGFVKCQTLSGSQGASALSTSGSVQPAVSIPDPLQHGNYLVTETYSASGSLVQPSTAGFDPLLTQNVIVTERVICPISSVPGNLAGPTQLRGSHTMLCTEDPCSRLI
T cell modulator: modulators of CD8 T cell-vesicle binding, primary screen, mouse 2C CD8+ T cells, flow cytometry. 2C CD8+ T cell-vesicle binding; active compounds read low. response (vesicle binding), % at 7 µM. actives 0.068% (n = 330,000);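 active = response, share of CD8 T cells binding vesicles, and their 90th percentile fluorescence all below set limits, cut at about 80% in these data, passing the limit was not always enough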;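 note: values below 100% mean blocked vesicle binding to the CD8+ T cells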
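Test system: purified 2C TCR transgenic mouse naive CD8+ T cells. Probe or stimulus: QL9-peptide-loaded Drosophila micro-vesicles bearing Ld, ICAM-1 and B7-1. Incubation: binding step 1.5 h, 37 °C, antibody labelling 20 min, ice. Measured by: flow cytometry of vesicle-bound cells.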
Active calls of the source: *; i = inactive; x = no result given.

SMILES | MCL1-BIM inh | Mcl1-Bid inh | Mcl1 Noxa PPI | Bim-Mcl-1 | DSG3 Ab inh | T cell modulator
CCOc1ncccc1C(=O)OCc1csc(CC(=O)Nc2ccccc2C)n1 | 1 | x | x | x | 103 | 348
Clc1cc(Cl)cc(Nc2ccccc2CN(C/C=C/c2ccc3c(c2)OCO3)Cc2ccccc2)c1 | x | x | x | x | 100 | x
O=C(O)/C=C/c1cccc(OCc2ccccc2)c1 | 0 | 4 | 12 | 0 | 98 | 110
Clc1cccc(Cl)c1CON/C=N/c1ncnc2sccc12 | 7 | 87* | 2 | -3 | 98 | 241
CN(C)NC1CCS(=O)(=O)C1 (stereo not given) | 3 | -9 | 52* | -1 | 99 | 661
Cc1cc(C)c2c(N)c(C(=O)Nc3cccc(C)c3C)sc2n1 | -2 | x | x | x | 90 | 81
CCCCC1(C)NC(=O)N(CC(=O)N2CCc3ccccc32)C1=O (stereo not given) | x | x | x | x | 103 | 257
O=C(N/N=C/c1ccncc1)c1cccc(NC(=O)c2ccccc2Cl)c1 | 10 | -13 | 18 | 42* | 100 | 235
Cn1c2c(sc1=O)CCC2 | x | x | x | x | 113 | x
COCc1c(C(=O)Nc2nnc(C3CC3)s2)oc2ccccc12 | x | x | x | x | 104 | x
C=CCc1ccc(OCCOCCOc2cccc3ccc(C)nc23)c(OC)c1 | 10 | 80* | 16 | 1 | 103 | 464
Cc1ccc(F)c(Cn2cnc3c(cnn3C(C)(C)C)c2=O)c1Cl | 5 | x | x | x | 102 | 448
COc1cc(C(c2nnnn2C2CCCC2)N2CCc3ccccc3C2)ccc1O (stereo not given) | 11 | 9 | 77* | 0 | 100 | 248
Nc1ccn([C@@H]2O[C@H](CNCc3ccc(OCC(=O)Nc4nccs4)cc3)[C@@H](O)[C@H]2O)c(=O)n1 | x | x | x | x | 100 | x
O=C(COC(=O)CCSc1ccc(F)cc1)NCc1ccc(F)cc1 | x | x | x | x | 98 | 246
O=C(N/N=C/c1cc(Cl)ccc1O)c1ccc(Br)cc1 | 5 | -25 | 63* | 2 | x | 583
CCCN1C(=O)/C(=C/c2ccc(C)s2)SC1=Nc1ccc(OC)cc1 | -12 | -41 | 4 | 0 | 109 | 207
O=C(/C=C/c1cccc(OCc2ccccc2)c1)c1cccnc1 | 6 | 55* | 30 | -4 | 104 | 395
CCC(=O)c1ccc(OCC(O)CN2CCOCC2)cc1 (stereo not given) | 4 | -1 | 4 | 0 | 97 | 183
O=C(CSc1nc2cc(Cl)c(Cl)cc2[nH]1)c1ccc2c(c1)OCO2 | -12 | 16 | 57* | x | 96 | 236
Cc1c(NC(=O)COC(=O)c2cc(-c3ccc(-c4ccccc4)cc3)nc3ccccc23)c(=O)n(-c2ccccc2)n1C | -1 | 82* | 21 | -4 | 99 | 558
Cc1c(-c2ccc(OCc3ccccc3)cc2)nc2ccccc2c1C(=O)O | 3 | x | x | x | 143 | 748
Cn1c(=O)c(/C=C/c2ccccc2)nc2ccccc21 | 41* | -14 | 17 | -1 | 86 | i
Cc1nc(-c2ccccc2)sc1C(=O)CSc1ccc(Cl)cc1 | 9 | 4 | 64* | -3 | 101 | 177
COc1ccc(Cl)cc1Nc1nc(-c2sc(NC(=O)c3ccccc3)nc2C)cs1 | -16 | 70* | 32 | -2 | x | 204
SMILES | MCL1-BIM inh | Mcl1-Bid inh | Mcl1 Noxa PPI | Bim-Mcl-1 | DSG3 Ab inh | T cell modulator
COc1ccc(CNC(=O)C(C#N)c2nc3ccccc3nc2N2CCN(C)CC2)cc1 (stereo not given) | 3 | -59 | 20 | -3 | 95 | 255
Cc1ccc(NC(=O)CSc2nnnn2C2CC2)cc1S(=O)(=O)N1CCOCC1 | x | x | x | x | 103 | x
NNc1nc2c(-c3ccc(F)cc3)nnn2c2ccccc12 | 8 | -23 | 69* | 6 | 85 | 906
Oc1ccccc1C(Nc1nccs1)c1ccc2cccnc2c1O (stereo not given) | 7 | -60 | -69 | x | 70* | 219
Cc1cc2c(cc1S(=O)(=O)NCc1ccccc1)NC(=O)CO2 | -3 | x | x | x | 96 | 395
CCOC(=O)C1=C(O)/C(=C/c2ccc(OCC(=O)O)c(OC)c2)SC1=Nc1ccc(OCC)cc1 | 10 | -14 | 24 | -5 | 99 | 224
O=C(N=Nc1c(O)[nH]c2ccc([N+](=O)[O-])cc12)c1cc(-c2ccccc2Cl)nc2ccccc12 | 5 | 96* | 77* | -4 | 75 | 142
CCC(C)(C)n1nnnc1C(C(C)C)N(Cc1cccnc1)Cc1ccco1 (stereo not given) | -6 | -6 | 8 | 0 | x | 409
CCOC(=O)N1CCN(S(=O)(=O)N2CCCC(C(=O)NCc3ccc(OC)cc3)C2)CC1 (stereo not given) | -1 | x | x | x | 101 | 318
CN(C)c1ccc(-c2nnc(-c3ccc(S(=O)(=O)C(F)F)cc3)o2)cc1 | 12 | 73* | 27 | 1 | 100 | 328
Cc1[nH]c(=O)[nH]c(=O)c1C=CC(=O)NC(CO)CS(=O)Cc1ccccc1 (stereo not given) | x | x | x | x | 105 | x
CCOC(=O)C1(CC2CCCCO2)CCN(S(=O)(=O)c2ccc(C)s2)CC1 (stereo not given) | 4 | -15 | 8 | 0 | 102 | 13*
COC(=O)CNc1c(-c2ccccn2)nc2ccc(Br)cn12 | 55* | -59 | -5 | 0 | x | 367
CCOc1ccc(Nc2c3ccccc3nc3ccccc23)cc1 | 3 | 6 | 53* | x | 104 | 708
O=C(N/N=C/c1cc(Br)ccc1O)c1ccncc1 | 1 | -104 | -69 | x | 109 | 194
CS(=O)(=O)Cc1cccc(C(=O)NN(c2ccccc2)c2ccccc2)c1 | -9 | x | x | x | x | 186
O=C(CSc1ncn[nH]1)CSc1ncn[nH]1 | -5 | -87 | -8 | -3 | 101 | 11*
COc1ccccc1N1CCN(c2cc(=O)n(Cc3ccc(F)cc3)c(=O)[nH]2)CC1 | -5 | -23 | 22 | -7 | 69* | 448
COC1=C/C(=C/c2c(N)n3nc(-c4ccc(C)cc4)sc3nc2=O)C=CC1=O | x | 27 | 84* | 3 | 101 | x
CCN(c1ccc(NC(=O)COC(=O)c2ccc(C)c(S(=O)(=O)N3CCOCC3)c2)cc1)C(C)C | 4 | 24 | 74* | -6 | 100 | 773
CSc1ccc(C=NNc2ccc(S(=O)(=O)Nc3ccccc3C(=O)O)cc2[N+](=O)[O-])cc1 | x | x | x | x | 72* | 389
